Reference: ChEMBL document CHEMBL4513216, “Probing the Open Global Health Chemical Diversity Library for Multistage-Active Starting Points for Next-Generation Antimalarials” (ACS Infect Dis, 2020)

Assay: Toxicity liver stage against HepG2, at 10uM
Assay type: cell-based
Set-up: test concentration 10 uM, cell line HepG2-A16-CD81EGFP
Conditions: human, HepG2-A16-CD81EGFP cells; read-out: INHIBITION
In short: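 Uninfected HepG2-A16-CD81EGFP cells, 3 × 10^3 per well, 1536-well, plated on prespotted compound at 10 μM final, parasite-free screening media added to match infected plates; puromycin 10 μM positive, DMSO 0.5% negative; run in parallel with 48 h PbLuc assay at 37 °C, 5% CO2; viability by CellTiter-Glo luminescence, normalized to controls.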

First: O=C(C1CC1)N1C[C@@H](F)[C@@H](OCc2nc3cc(F)ccc3[nH]2)C1
Second: Cc1nc2ccc(C(=O)N3C[C@@H](O)[C@H](N4CCOCC4)C3)cc2[nH]1
The cytotoxicity at 10 µM of the first is lower: -6.92% for the first, -5.81% for the second.

Going from CCN(CC)C1(Cc2cc(-c3ccccn3)on2)COC1 to Cc1cnc(C(=O)N(C)Cc2nc(-c3ccccn3)no2)cn1, the cytotoxicity at 10 µM rises from 1.41% to 3.42%.

First: O=C1Nc2ccccc2/C1=C1\CCCCN1
Second: c1ccc2c(c1)CN(c1ncnc3sc4c(c13)CCNC4)CCO2
The cytotoxicity at 10 µM of the first is lower: 4.95% for the first, 5.08% for the second.

Going from C[C@H](NC(=O)N1CCN(c2ccc(Cl)cc2)CC1)C(=O)N1CCSCC1 to COCCNC(=O)N1CCN(c2cc(F)ccc2F)CC1, the cytotoxicity at 10 µM rises from -6.3% to -5.95%.

Going from CCOc1ccc(S(=O)(=O)NCCc2ccc(N(C)C)cc2)cc1C to CC(C)Cc1cc(C(=O)NCCc2ccc(S(C)(=O)=O)cc2)[nH]n1, the cytotoxicity at 10 µM falls from -6.48% to -8.93%.

First: COCCN1C[C@H]2CCN(C(=O)c3cc(C)on3)CC[C@H]2S1(=O)=O
Second: Cc1nc(C2CCCN(C(=O)c3ccc(OCC4CC4)nc3)C2)no1 (stereo not given)
The cytotoxicity at 10 µM of the first is higher: -1.69% for the first, -4.41% for the second.

First: O=C(c1ccco1)N1CCC2(CCC(=O)N2Cc2ccncc2)CC1
Second: Cn1nccc1C(=O)N1CCC2(CC1)COC(COc1ccccn1)C2 (stereo not given)
The cytotoxicity at 10 µM of the first is higher: 1.29% for the first, -7.18% for the second.

First: CN(C)CCOCC1CN(C(=O)c2cccnc2)Cc2ccnn2C1 (stereo not given)
Second: CCCc1cc(C(=O)N2CC(c3ccncc3)C2)ccn1
The cytotoxicity at 10 µM of the first is higher: 5.57% for the first, 2.36% for the second.

First: CCC1=N[C@@]2(CC[C@@H]3CN(C(=O)Nc4ccccc4)C[C@@H]32)C(=O)N1CC
Second: CCC1=N[C@@]2(CC[C@@H]3CN(S(=O)(=O)CC(C)C)C[C@@H]32)C(=O)N1CC1CC1
The cytotoxicity at 10 µM of the first is higher: 2.93% for the first, 0.457% for the second.

Compared with Cc1occc1C(=O)N1CC(C(=O)N2CCOCC2)C2(CCOCC2)C1 (stereo not given), O=C(c1ccco1)N1CCOCC2(CCN(C3CCOCC3)C2)C1 (stereo not given) is lower in cytotoxicity at 10 µM: 7.37% for the first, 3.07% for the second.

Compared with COCC1CN(C(=O)C2=CCCCC2)Cc2cnn(CC3CC3)c21 (stereo not given), Cn1cc(CN2C[C@H]3CCC[C@@]3(COCC3CC3)C2)cn1 is lower in cytotoxicity at 10 µM: 3.46% for the first, -97.8% for the second.

Going from COCC1CC2(CCN(C(=O)c3occc3C)CC2)CO1 (stereo not given) to CC(C)NC(=O)C1CCC2(CCN(Cc3cnn(C)c3)CC2)CO1 (stereo not given), the cytotoxicity at 10 µM rises from 0.982% to 9.67%.

Compared with CSCc1cccc(S(=O)(=O)Nc2cc(C)on2)c1, O=C(O)c1cc(-c2ccc3c(c2)OCO3)cc(S(=O)(=O)NC2CC2)c1 is lower in cytotoxicity at 10 µM: 6.27% for the first, 2.8% for the second.

Going from CNc1cncc(C2CCN(C(=O)c3cnco3)CC2)n1 to O=C(c1cnc(C2CC2)s1)N1CCCC1Cn1cccn1 (stereo not given), the cytotoxicity at 10 µM rises from -5.68% to -5.09%.

Compared with CC(NC(=O)CCn1c(=O)oc2ccccc21)c1ccccn1 (stereo not given), COc1ncccc1CNC(=O)N(Cc1ccccc1F)C1CC1 is higher in cytotoxicity at 10 µM: -3.34% for the first, 2.99% for the second.

First: O=C(CCn1c(C(F)(F)F)cc2cccnc21)NC1CCCC1
Second: Cc1cc(C)n(CC2CN(CC(=O)NC3CCCCC3)CCO2)n1 (stereo not given)
The cytotoxicity at 10 µM of the first is lower: -14.3% for the first, -5.17% for the second.

First: Cc1nc(C)n(CC(=O)N2CCc3ncc(Cl)cc3C2)n1
Second: COc1c(C2CCCN2C(=O)c2sc(C)nc2C)c(C)nn1C (stereo not given)
The cytotoxicity at 10 µM of the first is lower: -18.8% for the first, 3.62% for the second.

Compared with COc1ccccc1C1=NOC(CC2(C(=O)NCCO)CCOCC2)C1 (stereo not given), CNC(=O)[C@H]1C[C@H]2CN(Cc3ccc(OC)cc3)C[C@@H]1O2 is higher in cytotoxicity at 10 µM: -26.2% for the first, 3.02% for the second.

First: Cc1nc(O)c2nnn(C[C@H]3CCCN3C(=O)c3ccc(F)cc3)c2n1
Second: Cn1ccc(C(=O)N2CCCC(CNS(C)(=O)=O)C2)cc1=O (stereo not given)
The cytotoxicity at 10 µM of the first is lower: -4.28% for the first, 0.193% for the second.

Going from CCCc1noc(C(C)N2CC(n3cccn3)C2)n1 (stereo not given) to CC(C)n1nc(Cn2cccn2)c2c1CN(CC1CCOC1)C2 (stereo not given), the cytotoxicity at 10 µM rises from 2.13% to 7.13%.

First: CCOC1CCCN(C(=O)CCOc2ccc(C)cc2OC)C1 (stereo not given)
Second: CN(C)CC1(O)CCCN(C(=O)CCc2nc3cccnc3n2C)C1 (stereo not given)
The cytotoxicity at 10 µM of the first is lower: -9.22% for the first, 0.0448% for the second.

First: COc1ccnc(NC(Cc2ccccc2)C(=O)N(C)C)n1 (stereo not given)
Second: CCOc1cc(C(=O)NS(C)(=O)=O)cc(-c2ccccc2)c1OC
The cytotoxicity at 10 µM of the first is lower: 6.39% for the first, 12.5% for the second.

Compared with CC(C)C(=O)Nc1ccc(C(O)Cn2nc(-c3cccs3)oc2=O)cc1 (stereo not given), COc1ccc([C@@H]2CN(C(=O)Cc3cccs3)C[C@H]2NC(C)=O)cc1 is higher in cytotoxicity at 10 µM: -5.31% for the first, -1.16% for the second.

Going from FC(F)COc1ccccc1NCc1nnsc1Cl to Cc1n[nH]c(C)c1NC(=O)NCc1ccccn1, the cytotoxicity at 10 µM rises from -2.63% to 1.85%.

Compared with CCCS(=O)(=O)N1CCCC1c1cccc(N(C)C)c1 (stereo not given), c1ccc(N(CCn2cncn2)CC2CC2)cc1 is higher in cytotoxicity at 10 µM: 1.62% for the first, 3.04% for the second.

First: NC(=O)C1CCCN1C1CCN(C(=O)c2cccc3c2OCO3)CC1 (stereo not given)
Second: COc1cccc(CN2CCCC3(CCN(C(=O)N4CCCC4)C3)C2)c1 (stereo not given)
The cytotoxicity at 10 µM of the first is higher: -0.353% for the first, -4.34% for the second.

Compared with CCC1COCCN1C(=O)NCc1nccn1CC(C)C (stereo not given), CCSCC(C)NCc1nncn1C1CCCCC1 (stereo not given) is higher in cytotoxicity at 10 µM: -3.36% for the first, 15.3% for the second.

First: CC(C)c1nncn1CCNC(=O)c1c(O)cc(F)cc1F
Second: O=C(Cc1cccc(O)c1)NCCCNC(=O)c1cccc(F)c1
The cytotoxicity at 10 µM of the first is lower: -1.99% for the first, 1.65% for the second.

First: CC(C)NC(=O)COc1nc(C(C)(C)C)no1
Second: Cc1cc(C)n(CC(C)NCCn2nc(C)c(Cl)c2C)n1 (stereo not given)
The cytotoxicity at 10 µM of the first is lower: -7.48% for the first, -5.44% for the second.

First: O=C(NCCCO)Nc1cccc(Cl)c1F
Second: CN1CCN([C@H]2CCN(C(=O)c3nn(C)cc3Cl)C[C@H]2CCCO)CC1
The cytotoxicity at 10 µM of the first is higher: 2.79% for the first, -2.86% for the second.

Going from O=C1N(Cc2cccc(F)c2)CCC12CCCN(c1ncc(F)cn1)C2 (stereo not given) to Fc1cnc(N2CC[C@@H]3CN(Cc4ccncc4)CCO[C@@H]3C2)nc1, the cytotoxicity at 10 µM rises from 0.797% to 5.38%.

Compared with Cc1cc(C(F)(F)F)nc(CCNC(C)Cn2cncn2)n1 (stereo not given), CSc1nccc(N2CCC(NCc3nc(C)cc(C)n3)CC2)n1 is lower in cytotoxicity at 10 µM: 12% for the first, 3.41% for the second.

Compared with COCc1cc(N2CCOC(c3ccc(Cl)cc3)C2)ncn1 (stereo not given), Cc1ncc(CN2CCN(c3ccc4nncn4n3)C(C)C2)s1 (stereo not given) is lower in cytotoxicity at 10 µM: 1.92% for the first, -9.04% for the second.

Compared with C[C@@H]1CN(Cc2cc3ccccc3n2C)CC[C@@]1(O)C1CC1, CN(C)CCC1CCCCN1Cc1cnc(-c2ccccn2)nc1 (stereo not given) is higher in cytotoxicity at 10 µM: -2.07% for the first, 3.74% for the second.

First: Cc1nc[nH]c1-c1nccn1CCN(C)S(C)(=O)=O
Second: Cc1nn(C)c(C)c1S(=O)(=O)N1C[C@@H]2C[C@@H](C)O[C@@H]2C1
The cytotoxicity at 10 µM of the first is lower: -6.03% for the first, 0.788% for the second.

First: CC(C)O[C@H]1CN(Cc2cnc3c(-c4ccccc4)cnn3c2)C[C@@H]1O
Second: Cn1cnc2c1C(COCc1ccccc1)N(Cc1cccnc1)CC2 (stereo not given)
The cytotoxicity at 10 µM of the first is lower: 3.45% for the first, 9.61% for the second.

First: CCN1CC2(CCN(C(=O)C3CSC(C)(C)C(=O)N3)CC2)CC1=O (stereo not given)
Second: CCN1CCC2(CCC1=O)CN(c1ccnc(SC)n1)CCN2C (stereo not given)
The cytotoxicity at 10 µM of the first is lower: 1.72% for the first, 17.7% for the second.

First: CCNC(c1ccc(C(C)C)cc1)c1cccnc1 (stereo not given)
Second: c1cncc(C[C@H]2[C@H](N3CCOCC3)CCN2Cc2nccs2)c1
The cytotoxicity at 10 µM of the first is lower: -1.66% for the first, 8.82% for the second.

Compared with Cc1ccc(N2CCC3(CC2)CCN(C2CCOC2)CC3)nn1 (stereo not given), Cn1cc(CN2CCCC23CCN(Cc2nccn2C)CC3)cn1 is lower in cytotoxicity at 10 µM: 7.67% for the first, -5.64% for the second.

Going from CN(C)C(=O)[C@@H]1CCO[C@@H]2CCN(c3ncccn3)C[C@@H]21 to N#Cc1cccc(CN2C[C@@H]3CN(c4ncccn4)C[C@@H]3C2)c1, the cytotoxicity at 10 µM falls from 8.31% to 8.04%.
